# From ChEMBL document CHEMBL3351593, “Potent nonimmunosuppressive cyclophilin inhibitors with improved pharmaceutical properties and decreased transporter inhibition” (J Med Chem, 2014)
# Assays:
# [1] = target: Peptidyl-prolyl cis-trans isomerase A (Homo sapiens, UniProt P62937); experiment: Binding affinity to human cyclophilin A by surface plasmon resonance method
# [2] = test system: Hepatitis C virus; experiment: Antiviral activity against HCV subtype 1b in human Huh7.5 cells expressing subgenomic HCV replicons and coexpressing luciferase reporter gene; assay type: functional, cell-based, Hepacivirus hominis; settings: genotype 1b, Huh-7
# Method in brief: (§1)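 Stable Huh7.5 lines carrying genotype 1a or 1b subgenomic replicons with luciferase reporter, made by RNA electroporation and G418 selection. Assay run in phenol red-free DMEM without G418, sixteen half-log compound dilutions, in triplicate. Luciferase signal read after 72 h relative to DMSO controls, giving EC50.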
# [3] = target: T1, Solute carrier organic anion transporter family member 1B1 (Homo sapiens, UniProt Q9Y6L6); experiment: Inhibition of OATP1B1 (unknown origin) expressed in CHO cells using 8-fluorescein-cAMP substrate by fluorescent photometry; assay type: ADME, cell-based
# T1 sequence (Q9Y6L6 whole entry): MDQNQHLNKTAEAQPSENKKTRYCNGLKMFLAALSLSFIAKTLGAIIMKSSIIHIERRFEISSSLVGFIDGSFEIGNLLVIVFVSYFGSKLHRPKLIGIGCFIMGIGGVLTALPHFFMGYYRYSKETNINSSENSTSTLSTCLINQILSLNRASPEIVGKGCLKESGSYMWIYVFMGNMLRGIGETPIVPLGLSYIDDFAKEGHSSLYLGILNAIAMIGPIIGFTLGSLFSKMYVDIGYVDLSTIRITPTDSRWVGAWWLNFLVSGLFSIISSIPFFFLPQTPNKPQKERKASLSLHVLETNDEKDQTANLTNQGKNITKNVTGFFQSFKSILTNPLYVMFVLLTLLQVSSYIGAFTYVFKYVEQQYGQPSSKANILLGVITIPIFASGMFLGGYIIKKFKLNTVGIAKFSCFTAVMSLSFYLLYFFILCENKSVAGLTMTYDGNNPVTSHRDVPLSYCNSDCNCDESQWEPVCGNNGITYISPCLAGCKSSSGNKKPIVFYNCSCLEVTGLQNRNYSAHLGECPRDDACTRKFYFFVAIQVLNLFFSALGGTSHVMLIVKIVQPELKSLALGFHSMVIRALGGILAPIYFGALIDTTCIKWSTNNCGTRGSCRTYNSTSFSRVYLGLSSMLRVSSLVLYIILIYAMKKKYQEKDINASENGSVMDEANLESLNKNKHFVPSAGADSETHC
# Method in brief: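 CHO-OATP1B1 cells and vector control cells cultured 2 days, then washed and equilibrated 15 min in HBSS + 10 mM HEPES. Exposed 10 min to 2.5 μM 8-fluorescein-cAMP with inhibitor at 0−30 μM (up to 1% DMSO). Cells washed and lysed, uptake measured by fluorescence, and IC50 taken from the concentration-response curve.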
# [4] = target: Cytochrome P450 3A4 (Homo sapiens, UniProt P08684); experiment: Time dependent inhibition of CYP3A4 (unknown origin); assay type: ADME; settings: TDE = time-dependent effect
# Cytochrome P450 3A4, sequence (P08684 whole entry): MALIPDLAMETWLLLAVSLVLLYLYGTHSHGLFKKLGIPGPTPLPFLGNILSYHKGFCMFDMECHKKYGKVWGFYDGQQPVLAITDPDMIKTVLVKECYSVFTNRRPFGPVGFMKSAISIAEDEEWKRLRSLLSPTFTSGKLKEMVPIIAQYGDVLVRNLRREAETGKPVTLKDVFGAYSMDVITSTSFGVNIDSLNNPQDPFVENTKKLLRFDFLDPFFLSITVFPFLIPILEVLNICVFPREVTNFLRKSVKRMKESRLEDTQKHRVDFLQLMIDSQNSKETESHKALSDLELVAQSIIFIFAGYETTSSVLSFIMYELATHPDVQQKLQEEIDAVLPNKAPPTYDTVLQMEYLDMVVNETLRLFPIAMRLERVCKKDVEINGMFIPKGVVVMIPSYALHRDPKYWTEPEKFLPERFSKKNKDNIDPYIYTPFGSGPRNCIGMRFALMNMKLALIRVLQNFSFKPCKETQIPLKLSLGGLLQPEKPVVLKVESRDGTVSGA
# [5] = target: Peptidyl-prolyl cis-trans isomerase B (Homo sapiens, UniProt P23284); experiment: Binding affinity to human cyclophilin B by surface plasmon resonance method
# Peptidyl-prolyl cis-trans isomerase B, sequence (P23284 whole entry): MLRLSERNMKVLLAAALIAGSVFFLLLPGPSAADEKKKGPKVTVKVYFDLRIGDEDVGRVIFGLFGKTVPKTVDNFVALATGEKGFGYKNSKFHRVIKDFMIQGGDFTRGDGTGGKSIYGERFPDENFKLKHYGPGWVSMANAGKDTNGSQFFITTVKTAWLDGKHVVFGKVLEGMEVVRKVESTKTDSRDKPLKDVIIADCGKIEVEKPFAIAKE
# Method in brief: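 Biotinylated cyclophilin proteins examined by single-cycle kinetics SPR. Running buffer 10 mM HEPES pH 7.4, 150 mM NaCl, 0.05% P20, 3% DMSO, with inhibitor. Each concentration injected for 1 min at 50 μL/min, then 10 min dissociation. kon, koff and KD obtained from a 1:1 binding fit.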
# [6] = target: Peptidyl-prolyl cis-trans isomerase F, mitochondrial (Homo sapiens, UniProt P30405); experiment: Binding affinity to human cyclophilin F by surface plasmon resonance method
# Peptidyl-prolyl cis-trans isomerase F, mitochondrial, sequence (P30405 whole entry): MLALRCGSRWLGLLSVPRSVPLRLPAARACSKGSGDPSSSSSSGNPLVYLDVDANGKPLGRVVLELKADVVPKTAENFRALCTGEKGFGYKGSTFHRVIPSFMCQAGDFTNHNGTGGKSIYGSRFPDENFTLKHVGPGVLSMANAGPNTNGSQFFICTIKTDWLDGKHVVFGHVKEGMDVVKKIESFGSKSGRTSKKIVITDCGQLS
# Method in brief: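 Surface plasmon resonance with biotinylated cyclophilin protein, single-cycle kinetics. Running buffer 10 mM HEPES pH 7.4, 150 mM NaCl, 0.05% P20, 3% DMSO, with inhibitor present. Compound injected at several concentrations, 1 min contact each at 50 μL/min, then 10 min final dissociation. kon, koff and KD obtained from a 1:1 binding model fit.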
# [7] = test system: Hepatitis C virus; experiment: Antiviral activity against HCV subtype 1a in human Huh7.5 cells expressing subgenomic HCV replicons and coexpressing luciferase reporter gene; assay type: functional, cell-based, Hepacivirus hominis; settings: Huh-7; method in brief: as §1
# [8] = test system: Hepatitis C virus; experiment: Antiviral activity against HCV subtype 1b in human Huh7.5 cells expressing subgenomic HCV replicons and coexpressing luciferase reporter gene in presence of 40% human serum; assay type: functional, cell-based, Hepacivirus hominis; settings: genotype 1b, Huh-7
# Method in brief: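 Genotype 1b luciferase replicon in Huh7.5 cells with 40% human serum added to the assay medium, in phenol red-free DMEM without G418. Sixteen half-log dilutions in triplicate. Luciferase read after 72 h relative to DMSO-treated cells, giving EC50.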
# [9] = test system: PBMC; experiment: Cytotoxicity against PHA-stimulated human PBMC by 5-bromo-2'-deoxyuridine incorporation assay; assay type: cell-based
# Method in brief: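 Fresh PBMCs from two human donors in X-VIVO 15 medium, stimulated with PHA. Seven concentrations taken from a half-log series. Incubated 60 h at 37 °C, 5% CO2, with BrdU added for the final 12 h. Incorporation read by anti-BrdU ELISA at 450 nm. Percent inhibition against PHA-stimulated untreated cells after background subtraction, four-parameter fit giving IC50.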
# [10] = Cytotoxicity against human MT4 cells by CDCF probe based assay; assay type: cell-based
# Peptidyl-prolyl cis-trans isomerase A, sequence (P62937 whole entry): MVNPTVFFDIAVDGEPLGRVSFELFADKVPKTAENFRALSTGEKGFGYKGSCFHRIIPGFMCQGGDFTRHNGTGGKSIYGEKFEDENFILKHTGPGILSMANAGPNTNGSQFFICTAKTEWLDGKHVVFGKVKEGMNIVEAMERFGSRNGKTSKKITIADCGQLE
SMILES,Kd [1],EC50 [2],IC50 [3],inhibition (INH) [4],Kd [5],Kd [6],EC50 [7],EC50 [8],IC50 [9],CC50 [10]
C/C=C/C[C@@H](C)[C@@H](O)[C@H]1C(=O)N[C@@H](CC)C(=O)N(C)[C@H](C)C(=O)N(C)[C@@H]([C@H](C)CC#N)C(=O)N[C@@H](C(C)C)C(=O)N(C)[C@@H](CC(C)C)C(=O)N[C@@H](C)C(=O)N[C@H](C)C(=O)N(C)[C@@H](CC(C)C)C(=O)N(C)[C@@H](CC(C)C)C(=O)N(C)[C@@H](C(C)C)C(=O)N1C,1.3 nM,28 nM,1000 nM,,,,,,,
C/C=C/C[C@@H](C)[C@@H](O)[C@H]1C(=O)N[C@@H](CC)C(=O)N(C)[C@H](C)C(=O)N(C)[C@@H]([C@H](C)COC)C(=O)N[C@@H](C(C)C)C(=O)N(C)[C@@H](CC(C)C)C(=O)N[C@@H](C)C(=O)N[C@H](C)C(=O)N(C)[C@@H](CC(C)C)C(=O)N(C)[C@@H](CC(C)C)C(=O)N(C)[C@@H](C(C)C)C(=O)N1C,1.7 nM,36 nM,2800 nM,,,,,,,
C/C=C/C[C@@H](C)[C@@H](O)[C@H]1C(=O)N[C@@H](CC)C(=O)N(C)[C@H](C)C(=O)N(C)[C@@H]([C@H](C)CN2CCOCC2)C(=O)N[C@@H](C(C)C)C(=O)N(C)[C@@H](CC(C)C)C(=O)N[C@@H](C)C(=O)N[C@H](C)C(=O)N(C)[C@@H](CC(C)C)C(=O)N(C)[C@@H](CC(C)C)C(=O)N(C)[C@@H](C(C)C)C(=O)N1C,3.1 nM,33 nM,4300 nM,,,,,,,
C/C=C/C[C@@H](C)[C@@H](O)[C@H]1C(=O)N[C@@H](CC)C(=O)N(C)[C@H](C)C(=O)N(C)[C@@H]([C@H](C)CN2CCCOCC2)C(=O)N[C@@H](C(C)C)C(=O)N(C)[C@@H](CC(C)C)C(=O)N[C@@H](C)C(=O)N[C@H](C)C(=O)N(C)[C@@H](CC(C)C)C(=O)N(C)[C@@H](CC(C)C)C(=O)N(C)[C@@H](C(C)C)C(=O)N1C,1.9 nM,37 nM,1800 nM,,,,,,,
C/C=C/C[C@@H](C)[C@@H](O)[C@H]1C(=O)N[C@@H](CC)C(=O)N(C)[C@H](C)C(=O)N(C)[C@@H]([C@H](C)CN2CCC(F)(F)C2)C(=O)N[C@@H](C(C)C)C(=O)N(C)[C@@H](CC(C)C)C(=O)N[C@@H](C)C(=O)N[C@H](C)C(=O)N(C)[C@@H](CC(C)C)C(=O)N(C)[C@@H](CC(C)C)C(=O)N(C)[C@@H](C(C)C)C(=O)N1C,4 nM,44 nM,,,,,,,,
C/C=C/C[C@@H](C)[C@@H](O)[C@H]1C(=O)N[C@@H](CC)C(=O)N(C)[C@H](C)C(=O)N(C)[C@@H]([C@H](C)CN2CC3CCC(C2)O3)C(=O)N[C@@H](C(C)C)C(=O)N(C)[C@@H](CC(C)C)C(=O)N[C@@H](C)C(=O)N[C@H](C)C(=O)N(C)[C@@H](CC(C)C)C(=O)N(C)[C@@H](CC(C)C)C(=O)N(C)[C@@H](C(C)C)C(=O)N1C,2.5 nM,42 nM,1800 nM,,,,,,,
C/C=C/C[C@@H](C)[C@@H](O)[C@H]1C(=O)N[C@@H](CC)C(=O)N(C)[C@H](C)C(=O)N(C)[C@@H]([C@H](C)CN2CCC(C#N)CC2)C(=O)N[C@@H](C(C)C)C(=O)N(C)[C@@H](CC(C)C)C(=O)N[C@@H](C)C(=O)N[C@H](C)C(=O)N(C)[C@@H](CC(C)C)C(=O)N(C)[C@@H](CC(C)C)C(=O)N(C)[C@@H](C(C)C)C(=O)N1C,1.4 nM,29 nM,,,,,,,,
C/C=C/C[C@@H](C)[C@@H](O)[C@H]1C(=O)N[C@@H](CC)C(=O)N(C)[C@H](C)C(=O)N(C)[C@@H]([C@H](C)CN(C)CCOC)C(=O)N[C@@H](C(C)C)C(=O)N(C)[C@@H](CC(C)C)C(=O)N[C@@H](C)C(=O)N[C@H](C)C(=O)N(C)[C@@H](CC(C)C)C(=O)N(C)[C@@H](CC(C)C)C(=O)N(C)[C@@H](C(C)C)C(=O)N1C,1.8 nM,42 nM,2000 nM,,,,,,,
C/C=C/C[C@@H](C)[C@@H](O)[C@H]1C(=O)N[C@@H](CC)C(=O)N(C)[C@H](C)C(=O)N(C)[C@@H]([C@H](C)CCN2CCOCC2)C(=O)N[C@@H](C(C)C)C(=O)N(C)[C@@H](CC(C)C)C(=O)N[C@@H](C)C(=O)N[C@H](C)C(=O)N(C)[C@@H](CC(C)C)C(=O)N(C)[C@@H](CC(C)C)C(=O)N(C)[C@@H](C(C)C)C(=O)N1C,1.1 nM,29 nM,,tde,,,,,,
C/C=C/C[C@@H](C)[C@@H](O)[C@H]1C(=O)N[C@@H](CC)C(=O)N(C)[C@H](C)C(=O)N(C)[C@@H]([C@H](C)COCCN2CCOCC2)C(=O)N[C@@H](C(C)C)C(=O)N(C)[C@@H](CC(C)C)C(=O)N[C@@H](C)C(=O)N[C@H](C)C(=O)N(C)[C@@H](CC(C)C)C(=O)N(C)[C@@H](CC(C)C)C(=O)N(C)[C@@H](C(C)C)C(=O)N1C,1.1 nM,36 nM,6400 nM,,,,,,,
"C/C=C/C[C@@H](C)[C@@H](O)[C@H]1C(=O)N[C@@H](CC)C(=O)N(C)C(SCCN(C)C)C(=O)N(C)[C@@H](CC(C)(C)O)C(=O)N[C@@H](C(C)C)C(=O)N(C)[C@@H](CC(C)C)C(=O)N[C@@H](C)C(=O)N[C@H](C)C(=O)N(C)[C@@H](CC(C)C)C(=O)N(C)[C@@H](CC(C)C)C(=O)N(C)[C@@H](C(C)C)C(=O)N1C (single isomer, unassigned) [SCY 635]",,221 nM,,,2.9 nM,3.1 nM,263 nM,192 nM,4700 nM,
C/C=C/C[C@@H](C)[C@@H](O)[C@H]1C(=O)N[C@@H](CC)C(=O)N(C)CC(=O)N(C)[C@@H]([C@@H](C)CC)C(=O)N[C@@H](C(C)C)C(=O)N(C)[C@@H](CC(C)C)C(=O)N[C@@H](C)C(=O)N[C@H](C)C(=O)N(C)[C@@H](CC(C)C)C(=O)N(C)[C@@H](CC(C)C)C(=O)N(C)[C@@H](C(C)C)C(=O)N1C [NIM811],7.5 nM,97 nM,,,7.4 nM,4.2 nM,217 nM,210 nM,2400 nM,13000 nM
